Test [1] has as its target T1, Interstitial collagenase (Homo sapiens, UniProt P03956).
T1 sequence (P03956 whole entry): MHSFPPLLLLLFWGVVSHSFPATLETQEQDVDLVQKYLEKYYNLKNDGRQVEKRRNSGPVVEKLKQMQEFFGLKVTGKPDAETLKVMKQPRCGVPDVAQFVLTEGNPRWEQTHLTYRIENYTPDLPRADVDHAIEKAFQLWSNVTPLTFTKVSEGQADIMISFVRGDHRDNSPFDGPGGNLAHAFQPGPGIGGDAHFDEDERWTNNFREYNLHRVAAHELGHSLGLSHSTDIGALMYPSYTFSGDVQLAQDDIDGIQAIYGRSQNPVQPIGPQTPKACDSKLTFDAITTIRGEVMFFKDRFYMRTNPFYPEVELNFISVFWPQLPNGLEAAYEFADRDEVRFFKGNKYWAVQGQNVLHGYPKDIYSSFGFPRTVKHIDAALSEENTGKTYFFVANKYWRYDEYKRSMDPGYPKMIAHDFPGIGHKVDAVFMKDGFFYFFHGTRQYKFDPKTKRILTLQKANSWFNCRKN
Kind of test: Inhibition of rat skin type I collagen degradation by purified human lung fibroblast collagenase. In short, it runs like this: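 Trypsin-activated, semipurified enzyme from WI-38 lung fibroblast culture supernatants. Compounds sonicated into MeOH and serially diluted; some runs had β-mercaptoethanol at 9.6×10^-5 M final. 3H- or 14C-acetylated collagen (100 μg/tube) added at 4 °C, then 37 °C for 1000 min. Spun 12 000 rpm, 15 min, 4 °C. Supernatant peptides counted by scintillation. Enzyme set for 70% degradation.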

Test [2] deals with T1, Interstitial collagenase. Kind of test: Inhibition of radiolabeled rat skin type I collagen degradation by purified human lung fibroblast collagenase. The procedure, abridged: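 Trypsin-activated, semipurified enzyme from WI-38 lung fibroblast culture supernatants. 3H- or 14C-acetylated collagen (100 μg/tube) added at 4 °C, then 37 °C for 1000 min. Spun 12 000 rpm, 15 min, 4 °C. Supernatant peptides counted by scintillation. Enzyme set for 70% degradation.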

The target in test [3] is T1, Interstitial collagenase. Kind of test: Inhibition of rat skin type I collagen degradation by purified human lung fibroblast collagenase without beta-mercaptoethanol. In short, it runs like this:
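β-Mercaptoethanol omitted. Enzyme was trypsin-activated, semipurified collagenase from WI-38 fibroblast culture supernatants. Compounds sonicated into MeOH, serially diluted. Collagen 3H- or 14C-acetylated, 100 μg/tube, added to tubes cooled to 4 °C. Incubated 37 °C for 1000 min, centrifuged 12 000 rpm for 15 min at 4 °C. Soluble supernatant peptides counted by liquid scintillation.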

The IC50 is the concentration that inhibits the measured activity by half. Lower therefore signals greater potency. On to `CNC(=O)[C@H](Cc1ccc(OC)cc1)NC(=O)C(CC(C)C)C(C)S` (some centres undefined), for which the IC50 in test [1] was 17 nM. On to `CNC(=O)[C@H](Cc1ccc(OC)cc1)NC(=O)[C@H](CC(C)C)[C@@H](S)CC(=O)OC(C)(C)C`, for which it took 10 nM to reach half-maximal inhibition in test [2] (IC50). Same read-out and setting: next, `COC(=O)C[C@H](S)[C@@H](CC(C)C)C(=O)N[C@@H](Cc1ccccc1)C(N)=O` (stereo in doubt; 58cd): 190 nM.

For the compound `CNC(=O)[C@H](Cc1c[nH]c2ccccc12)NC(=O)[C@H](CC(C)C)[C@@H](S)CC(=O)OC`, the half-inhibitory concentration (IC50) in test [3] was determined as 21 nM; in test [1], 2.5 nM.

As for `CNC(=O)[C@H](Cc1ccc(OC)cc1)NC(=O)[C@H](CC(C)C)[C@H](CC(=O)OC)SC(C)=O`, the IC50 in test [2] was found to be 44 nM. The same measure, in the same setting: under `CNC(=O)[C@@H](NC(=O)C(CC(C)C)C(S)CC(=O)OC)C(C)OCc1ccccc1` (stereo in doubt; 57ab) stands 3 nM; under `CNC(=O)[C@H](Cc1ccc(OC)cc1)NC(=O)[C@H](CC(C)C)[C@@H](S)CC(=O)N1CCN(C)CC1`, 120 nM.

On to `CNC(=O)[C@H](Cc1c[nH]c2ccccc12)NC(=O)C(CC(C)C)C(S)CC(=O)OC` (stereo in doubt; 56c), for which, in test [1], the IC50 was found to be 730 nM.

Regarding `CNC(=O)[C@H](Cc1ccc(OC)cc1)NC(=O)[C@H](CC(C)C)[C@@H](S)CC(=O)NCC(=O)OC(C)(C)C`, half-maximal inhibition in test [2] (IC50) was put at 280 nM. In turn, `CNC(=O)[C@H](Cc1c[nH]c2ccccc12)NC(=O)[C@H](CC(C)C)[C@H](CC(=O)OC)SC(C)=O` yielded a concentration for half-maximal inhibition (IC50) in test [1] of 19 nM. The same measure, in the same setting: under `CNC(=O)[C@H](Cc1c[nH]c2ccccc12)NC(=O)C(CC(C)C)C(S)CC(=O)OC` (stereo in doubt; 56b) stands 810 nM.

`CNC(=O)C[C@H](S)[C@@H](CC(C)C)C(=O)N[C@@H](Cc1ccc(OC)cc1)C(=O)NC` yielded an IC50 in test [2] of 145 nM. In test [2], `CNC(=O)[C@H](Cc1ccc(OC)cc1)NC(=O)[C@H](CC(C)C)[C@@H](S)CC(=O)NC(CC(C)C)C(=O)OC(C)(C)C` (some centres undefined) registered a concentration for half-maximal inhibition (IC50) of 980 nM. For the compound `CNC(=O)[C@H](Cc1c[nH]c2ccccc12)NC(=O)[C@H](CC(C)C)[C@H](CC(=O)OC)SS[C@@H](CC(=O)OC)[C@@H](CC(C)C)C(=O)N[C@@H](Cc1c[nH]c2ccccc12)C(=O)NC`, the IC50 in test [3] worked out at 1400 nM; in test [1], 22 nM. `CNC(=O)[C@H](Cc1ccccc1)NC(=O)[C@H](CC(C)C)[C@@H](S)CC(=O)OC` gave an IC50 in test [2] of 2 nM.

`CNC(=O)[C@@H](NC(=O)C(CC(C)C)C(S)CC(=O)OC)C(C)OCc1ccccc1` (stereo in doubt; 57cd) gave an IC50 in test [2] of 13 nM. In the case of `CNC(=O)[C@H](Cc1ccc(OC)cc1)NC(=O)[C@H](CC(C)C)[C@@H](S)CC(=O)NC(CC(C)C)C(=O)O` (some centres undefined), half-maximal inhibition in test [2] (IC50) was put at 830 nM.

Turning to `CNC(=O)[C@H](Cc1ccc(OC)cc1)NC(=O)[C@H](CC(C)C)[C@@H](S)CC(=O)NCC(N)=O`, the IC50 in test [2] came to 32 nM. As for `CNC(=O)[C@H](Cc1ccc(OC)cc1)NC(=O)[C@H](CC(C)C)[C@@H](S)CC(=O)O`, the half-maximal inhibitory concentration (IC50) in test [2] amounted to 25 nM. The same measure, in the same setting: under `CNC(=O)[C@H](Cc1ccc(OC)cc1)NC(=O)[C@H](CC(C)C)[C@@H](S)CC(=O)NCC(=O)O` stands 27 nM; under `CNC(=O)[C@H](Cc1ccc(OC)cc1)NC(=O)[C@H](CC(C)C)[C@@H](S)CC(N)=O`, 23 nM. Regarding `CNC(=O)[C@H](Cc1c[nH]c2ccccc12)NC(=O)[C@@H](CC(C)C)[C@H](S)CC(=O)OC`, the IC50 in test [1] is 12 nM.

The values are drawn from ChEMBL document CHEMBL1126554, “Synthesis of novel modified dipeptide inhibitors of human collagenase: beta-mercapto carboxylic acid derivatives” (J Med Chem, 1993).
